Values after ≈ are worked out from the molar mass of the structure shown. Active and inactive are the calls of the source. The rule behind the calls is not given here.
Legend:
[1] = test system: MCF7; assay: Antimitotic activity in human MCF7mp53 cells assessed as induction of mitotic arrest after 20 hrs; type: functional, cell-based; conditions: MCF7, 20 h
Method in brief: (§1)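 MCF-7mp53 cells in 96-well plates, treated in triplicate with compound at 1-50 μg/mL for 20 h at 37 °C. Plates spun 50g, 2 min, to keep mitotic cells attached. Cells fixed/permeabilized (3.7% formaldehyde, 0.1% Triton X-100 in TBS), blocked with 1% BSA. Mitotic cells stained with TG-3 antibody plus fluorescent secondary, nuclei with Hoechst 33342. High-content imaging gave percentage of cells in mitosis.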

[2] = test system: MCF7; assay: Antimitotic activity in human MCF7mp53 cells assessed as cells arrested at mitotic stage at optimal concentration after 20 hrs; type: functional; method in brief: as §1
[3] = test system: MCF7; assay: Antimitotic activity in human MCF7mp53 cells assessed as induction of mitotic arrest at 50 ug/mL after 20 hrs; type: functional, cell-based; method in brief: as §1

Row | Structure (SMILES) | IC50 [1] | Activity [2] | Activity [3]
1 | CNc1nc2ccn(C)c(=O)c(Cc3cc(Br)c(OC)c(Br)c3)c-2n1 [CERATAMINE A] | 5 µg/mL (≈ 10.7 µM) | 54% | 
2 | CNc1nc2ccn(C)c(=O)c(Cc3cc(C)c(OC)c(C)c3)c-2n1 | 3.5 µg/mL (≈ 10.3 µM) | 67% | 
3 | COc1c(C)cc(Cc2c3nc(N(C)C)nc-3ccn(C)c2=O)cc1C | 3 µg/mL (≈ 8.51 µM) | 82% | 
4 | COc1c(C)cc(/C=C2/C(=O)N(C)C=Cc3nc(N(C)C(=O)C(F)(F)F)n(C)c32)cc1C |  |  | inactive
5 | CNc1nc2ccn(C)c(=O)c(C(O)c3cc(C)c(OC)c(C)c3)c-2n1 (stereo unspecified) |  |  | inactive
6 | COc1c(C)cc(Cc2c3nc(N)nc-3ccn(C)c2=O)cc1C |  |  | inactive
7 | CNc1nc2ccn(C)c(=O)c(Cc3ccc(OC)cc3)c-2n1 [DESBROMOCERATAMINE A] | > 50 µg/mL | 23% | 
